Data as given in ChEMBL document CHEMBL1157439, “Novel benzimidazole derivatives as selective CB2 agonists” (Bioorg Med Chem Lett, 2008).

Experiments:
[1] = target: T1, Cannabinoid receptor 2 (Homo sapiens, UniProt P34972); experiment: Displacement of [3H]CP-55940 from human CB2 receptor
[2] = target: T1, Cannabinoid receptor 2; experiment: Agonist activity at cloned human CB2 receptor in Sf9 cells assessed as stimulation of [35S]GTPgammaS binding assay; type: functional
Procedure, shortened: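 Sf9 membranes carrying cloned human CB2, in 50 mM Hepes, 20 mM NaOH, 100 mM NaCl, 1 mM EDTA, 5 mM MgCl2, 0.1% BSA plus GDP, pH 7.4. 10-point dose–response with [35S]GTPγS (~130,000 dpm/well), 1 h, room temperature. Filtered and washed (Tris/MgCl2/NaCl pH 7.4, 4 °C), then scintillation counted.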

[3] = target: Cannabinoid receptor 1 (Homo sapiens, UniProt P21554); experiment: Displacement of [3H]CP-55940 from human CB1 receptor
[4] = target: T1, Cannabinoid receptor 2; experiment: Agonist activity at cloned human CB2 receptor in Sf9 cells assessed by [35S]GTPgammaS binding assay relative to delta9-THC; type: functional

Cannabinoid receptor 1, sequence (P21554 whole entry): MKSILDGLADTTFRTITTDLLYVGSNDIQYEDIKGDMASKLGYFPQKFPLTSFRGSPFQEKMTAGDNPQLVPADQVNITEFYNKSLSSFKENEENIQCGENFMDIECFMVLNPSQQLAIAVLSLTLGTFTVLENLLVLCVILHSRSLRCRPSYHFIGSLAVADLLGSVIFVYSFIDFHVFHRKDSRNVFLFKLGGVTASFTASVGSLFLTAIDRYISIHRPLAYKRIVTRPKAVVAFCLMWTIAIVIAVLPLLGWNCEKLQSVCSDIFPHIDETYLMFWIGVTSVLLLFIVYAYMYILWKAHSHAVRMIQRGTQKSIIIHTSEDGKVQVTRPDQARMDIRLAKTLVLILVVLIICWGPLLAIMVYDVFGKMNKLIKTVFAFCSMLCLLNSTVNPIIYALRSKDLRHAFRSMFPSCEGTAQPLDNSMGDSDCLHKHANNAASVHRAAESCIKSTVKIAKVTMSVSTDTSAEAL
T1 sequence (P34972 whole entry): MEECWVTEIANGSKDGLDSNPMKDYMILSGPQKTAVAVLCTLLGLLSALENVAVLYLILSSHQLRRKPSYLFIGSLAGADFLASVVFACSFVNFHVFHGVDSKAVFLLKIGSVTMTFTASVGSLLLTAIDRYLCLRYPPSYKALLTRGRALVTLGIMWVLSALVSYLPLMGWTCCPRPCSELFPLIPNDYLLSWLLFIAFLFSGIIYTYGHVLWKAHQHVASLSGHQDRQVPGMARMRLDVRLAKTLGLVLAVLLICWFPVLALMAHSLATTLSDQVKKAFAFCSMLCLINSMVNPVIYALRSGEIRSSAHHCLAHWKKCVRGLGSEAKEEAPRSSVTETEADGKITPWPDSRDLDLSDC

| SMILES | Ki [1] [nM] | EC50 [2] [nM] | Ki [3] [nM] | Emax [4] [%] |
| --- | --- | --- | --- | --- |
| CCN(CC)C(=O)c1ccc2c(c1)nc(Cc1ccc(Oc3ccccc3)cc1)n2CCC(C)C | 4.9 | 3.2 | 2400 | 66 |
| CCOc1ccc(Cc2nc3cc(C(=O)N(CC)CC)ccc3n2CC2CCOCC2)cc1 | 3.9 | 1 | 1210 | 89 |
| CCOc1ccc(Cc2nc3cc(C(=O)N(CC(F)(F)F)CC(F)(F)F)ccc3n2CC2CC2)cc1 | – | 2 | 4530 | 51 |
| CCOc1ccc(Cc2nc3cc(N(C)C(=O)c4cccs4)ccc3n2CC2CC2)cc1 | 5 | 2.6 | 2480 | 51 |
| CCOc1ccc(Cc2nc3cc(C(=O)N(CC)CC)ccc3n2CC23CC4CC(CC(C4)C2)C3)cc1 | 2.8 | 1.3 | 406 | 81 |
| CCN(CC)C(=O)c1ccc2c(c1)nc(Cc1ccc(OC3CCCC3)cc1)n2CCC(C)C | 43 | 18 | > 5000 | 83 |
| CCOc1ccc(Cc2nc3cc(C(N)=O)ccc3n2CC2CC2)cc1 | > 5000 | – | > 5000 | – |
| CCCN(CCC)C(=O)c1ccc2c(c1)nc(Cc1ccc(OCC)cc1)n2CC1CC1 | 2.8 | 2 | 2610 | 67 |
| CCOc1ccc(C(=O)c2nc3cc(C(=O)N(CC)CC)ccc3n2CCC(C)C)cc1 | 35 | 25 | > 5000 | 55 |
| CCOc1ccc(Cc2nc3cc(C(=O)N(CC)CC)ccc3n2Cc2ccco2)cc1 | 11 | 3.3 | > 5000 | 78 |
| Cc1c(C(=O)c2cccc3ccccc23)c2cccc3c2n1[C@H](CN1CCOCC1)CO3 | – | – | – | 64 |
| CCOc1ccc(Cc2nc3cc(C(=O)N(CC)CC)ccc3n2Cc2ccccn2)cc1 | 39 | 25 | > 5000 | 77 |
| CCOc1ccc(Cc2nc3cc(C(=O)N(CC)CC)ccc3n2Cc2cc[n+]([O-])cc2)cc1 | 588 | – | > 5000 | – |
| CCOc1ccc(Cc2nc3cc(NC(C)=O)ccc3n2CC2CC2)cc1 | > 5000 | – | > 5000 | – |
| CCOc1ccc(Cc2nc3cc(C(=O)N(C)C4CCCCC4)ccc3n2CC2CC2)cc1 | 11 | 4.2 | > 5000 | 60 |
| CCN(CC)C(=O)c1ccc2c(c1)nc(Cc1ccc(OC)cc1)n2CCC(C)C | 17 | 7.3 | > 5000 | 43 |
| CCOc1ccc(Cc2nc3cc(C(=O)N(CC)CC)ccc3n2CC2CC2)cc1 | 4.1 | 2.1 | > 5000 | 68 |
| CCN(CC)C(=O)c1ccc2c(c1)nc(Cc1ccc(OC(F)(F)F)cc1)n2CCC(C)C | 25 | 11 | > 5000 | 29 |
| CCOc1ccc(Cc2nc3cc(C(=O)N(CC)CC)ccc3n2Cc2ccncc2)cc1 | 16 | 5 | > 5000 | 78 |
| CCOc1ccc(Cc2nc3cc(N(C)C(C)=O)ccc3n2CC2CC2)cc1 | 1350 | – | > 5000 | – |
| CCOc1ccc(Cc2nc3cc(N(C)C(=O)N4CCCCC4)ccc3n2CC2CC2)cc1 | 4 | 3.3 | 3480 | 60 |
| CCOc1ccc(Cc2nc3cc(N(C)C(=O)N(C)C)ccc3n2CC2CC2)cc1 | 41 | 36 | > 5000 | 55 |
| CCOc1ccc(Cc2nc3cc(C(=O)N(CC)CC)ccc3n2CCC(C)C)cc1 | – | – | > 5000 | 63 |
| CCOc1ccc(Cc2nc3cc(C(=O)N(CC)CC)ccc3n2C[C@@H]2CCCO2)cc1 | 15 | 4.8 | > 5000 | 76 |

| SMILES | Ki [1] [nM] | EC50 [2] [nM] | Ki [3] [nM] | Emax [4] [%] |
| --- | --- | --- | --- | --- |
| CCN(CC)C(=O)c1ccc2c(c1)nc(Cc1ccc(O)cc1)n2CCC(C)C | 799 | – | > 5000 | – |
| CCOc1ccc(Cc2nc3cc(N(C)C(=O)NC(C)C)ccc3n2CC2CC2)cc1 | 5.7 | 6.4 | > 5000 | 51 |
| CCCN(C)C(=O)c1ccc2c(c1)nc(Cc1ccc(OCC)cc1)n2CC1CC1 | 7.6 | 3.2 | > 5000 | 54 |
| CCN(CC)C(=O)c1ccc2c(c1)nc(Cc1ccc(OC(C)C)cc1)n2CCC(C)C | 4.5 | 2.4 | 4680 | 79 |
| CCOc1ccc(Cc2nc3cc(N(C)C(=O)N(CC)CC)ccc3n2CC2CC2)cc1 | 5.9 | 2 | > 5000 | 48 |
| CCOc1ccc(Cc2nc3cc(C(=O)N(CC)CC)ccc3n2C[C@H]2CCCO2)cc1 | 23 | 8.3 | > 5000 | 62 |
| CCOc1ccc(C(O)c2nc3cc(C(=O)N(CC)CC)ccc3n2CCC(C)C)cc1 (configuration not stated) | 57 | – | > 5000 | 70 |
| CCOc1ccc(Cc2nc3cc(C(=O)N4CCCC4)ccc3n2CC2CC2)cc1 | 14 | 6.2 | > 5000 | 51 |
| CCOc1ccc(Cc2nc3cc(C(=O)N(CC)CC)ccc3n2CC2CCNCC2)cc1 | 2920 | – | > 5000 | – |
| CCN(CC)C(=O)c1ccc2c(c1)nc(Cc1ccc(OC3CCC3)cc1)n2CCC(C)C | 44 | 24 | > 5000 | 73 |
| CCNC(=O)c1ccc2c(c1)nc(Cc1ccc(OCC)cc1)n2CC1CC1 | 63 | 52 | > 5000 | 53 |
| CCOc1ccc(Cc2nc3cc(C(=O)N(CC)CC)ccc3n2CC2CC2)nc1 | 27 | 22 | > 5000 | 63 |
| CCOc1ccc(Cc2nc3cc(C(=O)N(CC)CC)ccc3n2CC2CC2)cn1 | – | – | > 5000 | – |
| CCN(CC)C(=O)c1ccc2c(c1)nc(Cc1ccc(OC3CCCCC3)cc1)n2CCC(C)C | 526 | – | > 5000 | – |
| CCOc1ccc(Cc2nc3cc(C(=O)N(CC)CC)ccc3n2CC2CCCC2)cc1 | 1 | 0.7 | 491 | 79 |
| CCOc1ccc(Cc2nc3cc(C(=O)N4CCCCC4)ccc3n2CC2CC2)cc1 | 6.9 | 3 | > 5000 | 45 |
| CCOc1ccc(Cc2nc3cc(C(=O)N(CC)CC)ccc3n2Cc2ccccc2)cc1 | 12 | 1.1 | 4770 | 88 |
| CCOc1ccc(Cc2nc3cc(N(C)C(=O)CC(C)C)ccc3n2CC2CC2)cc1 | 4 | 2.7 | > 5000 | 54 |
| CCN(CC)C(=O)c1ccc2c(c1)nc(Cc1ccc(OCC3CC3)cc1)n2CCC(C)C | 53 | 43 | 4190 | 75 |
| CCOc1ccc(Cc2nc3cc(C(=O)N(CC)CC)ccc3n2CC2CCCCC2)cc1 | 3.7 | 0.52 | 110 | 79 |
| CCOc1ccc(Cc2nc3cc(NC)ccc3n2CC2CC2)cc1 | 4340 | – | > 5000 | – |
| CCN(CC)C(=O)c1ccc2c(c1)nc(Cc1ccc(OCC(F)(F)F)cc1)n2CCC(C)C | 57 | 65 | > 5000 | 68 |
| CCOc1ccc(Cc2nc3cc(C(=O)N(CC)CC)ccc3n2CC2CCC2)cc1 | 1.6 | 1.3 | 3120 | 64 |
